Test results from paper PMC4401146 (Journal of Cellular and Molecular Medicine, 2008).
No end group written: not given here.

Legend:
Assay type in all cases: biochemical
PMCA2 = target: T1, PMCA2 (Homo sapiens, UniProt Q01814); assay: Ca2+-Mg2+-ATPase of microsomes from overexpressing insect cells sf9
T1 sequence (Q01814 1-1243): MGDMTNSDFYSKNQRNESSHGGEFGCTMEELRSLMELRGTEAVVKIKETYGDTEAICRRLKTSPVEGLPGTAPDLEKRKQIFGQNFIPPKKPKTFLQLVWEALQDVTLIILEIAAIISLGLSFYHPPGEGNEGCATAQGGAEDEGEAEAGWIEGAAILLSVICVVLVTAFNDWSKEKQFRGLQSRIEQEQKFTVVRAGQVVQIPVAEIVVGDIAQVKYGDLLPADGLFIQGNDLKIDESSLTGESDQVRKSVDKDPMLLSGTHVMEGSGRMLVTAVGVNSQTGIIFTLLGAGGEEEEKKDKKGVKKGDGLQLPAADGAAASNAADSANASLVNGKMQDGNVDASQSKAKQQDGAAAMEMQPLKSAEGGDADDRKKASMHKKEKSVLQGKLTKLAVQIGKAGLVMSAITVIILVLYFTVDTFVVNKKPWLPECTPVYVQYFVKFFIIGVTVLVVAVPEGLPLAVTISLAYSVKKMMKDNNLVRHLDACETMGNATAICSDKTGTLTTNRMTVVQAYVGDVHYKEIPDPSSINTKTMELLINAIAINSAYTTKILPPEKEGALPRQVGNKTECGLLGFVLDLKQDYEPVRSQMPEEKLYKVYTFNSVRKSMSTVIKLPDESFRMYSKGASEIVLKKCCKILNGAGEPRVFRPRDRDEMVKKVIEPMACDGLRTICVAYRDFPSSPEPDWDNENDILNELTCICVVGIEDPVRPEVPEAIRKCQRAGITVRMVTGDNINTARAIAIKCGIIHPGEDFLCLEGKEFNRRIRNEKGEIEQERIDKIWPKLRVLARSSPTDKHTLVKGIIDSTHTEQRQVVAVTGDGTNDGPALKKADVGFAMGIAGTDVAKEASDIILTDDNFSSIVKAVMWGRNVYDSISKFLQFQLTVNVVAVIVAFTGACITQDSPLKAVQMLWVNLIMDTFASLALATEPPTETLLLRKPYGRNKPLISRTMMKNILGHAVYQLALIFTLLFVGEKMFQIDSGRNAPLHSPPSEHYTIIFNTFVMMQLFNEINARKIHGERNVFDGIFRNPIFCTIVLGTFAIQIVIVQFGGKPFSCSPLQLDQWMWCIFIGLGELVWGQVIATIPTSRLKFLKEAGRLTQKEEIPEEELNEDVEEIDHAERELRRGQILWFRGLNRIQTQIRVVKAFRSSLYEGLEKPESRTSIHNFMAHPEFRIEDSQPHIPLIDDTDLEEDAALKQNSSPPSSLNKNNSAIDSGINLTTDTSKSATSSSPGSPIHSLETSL
Procedure, shortened: (§1)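 Sources: a plasma membrane-enriched fraction from rabbit duodenal mucosa, rich in PMCA1 with little PMCA4, and microsomes from baculovirus-infected Sf9 cells expressing PMCA2 or PMCA3. Activity was followed by NADH loss in a coupled assay at 37°C: basal Mg2+-ATPase, then CaCl2 added, difference taken. Each day's mean control activity was 100%. Ki was fitted by non-linear regression; 3–4 measurements over 2–4 days.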

PMCA1 = target: T2, PMCA1 (Oryctolagus cuniculus, UniProt Q00804); assay: Ca2+-Mg2+-ATPase of rabbit duodenal mucosal PM rich fraction
T2 sequence (Q00804 1-1220): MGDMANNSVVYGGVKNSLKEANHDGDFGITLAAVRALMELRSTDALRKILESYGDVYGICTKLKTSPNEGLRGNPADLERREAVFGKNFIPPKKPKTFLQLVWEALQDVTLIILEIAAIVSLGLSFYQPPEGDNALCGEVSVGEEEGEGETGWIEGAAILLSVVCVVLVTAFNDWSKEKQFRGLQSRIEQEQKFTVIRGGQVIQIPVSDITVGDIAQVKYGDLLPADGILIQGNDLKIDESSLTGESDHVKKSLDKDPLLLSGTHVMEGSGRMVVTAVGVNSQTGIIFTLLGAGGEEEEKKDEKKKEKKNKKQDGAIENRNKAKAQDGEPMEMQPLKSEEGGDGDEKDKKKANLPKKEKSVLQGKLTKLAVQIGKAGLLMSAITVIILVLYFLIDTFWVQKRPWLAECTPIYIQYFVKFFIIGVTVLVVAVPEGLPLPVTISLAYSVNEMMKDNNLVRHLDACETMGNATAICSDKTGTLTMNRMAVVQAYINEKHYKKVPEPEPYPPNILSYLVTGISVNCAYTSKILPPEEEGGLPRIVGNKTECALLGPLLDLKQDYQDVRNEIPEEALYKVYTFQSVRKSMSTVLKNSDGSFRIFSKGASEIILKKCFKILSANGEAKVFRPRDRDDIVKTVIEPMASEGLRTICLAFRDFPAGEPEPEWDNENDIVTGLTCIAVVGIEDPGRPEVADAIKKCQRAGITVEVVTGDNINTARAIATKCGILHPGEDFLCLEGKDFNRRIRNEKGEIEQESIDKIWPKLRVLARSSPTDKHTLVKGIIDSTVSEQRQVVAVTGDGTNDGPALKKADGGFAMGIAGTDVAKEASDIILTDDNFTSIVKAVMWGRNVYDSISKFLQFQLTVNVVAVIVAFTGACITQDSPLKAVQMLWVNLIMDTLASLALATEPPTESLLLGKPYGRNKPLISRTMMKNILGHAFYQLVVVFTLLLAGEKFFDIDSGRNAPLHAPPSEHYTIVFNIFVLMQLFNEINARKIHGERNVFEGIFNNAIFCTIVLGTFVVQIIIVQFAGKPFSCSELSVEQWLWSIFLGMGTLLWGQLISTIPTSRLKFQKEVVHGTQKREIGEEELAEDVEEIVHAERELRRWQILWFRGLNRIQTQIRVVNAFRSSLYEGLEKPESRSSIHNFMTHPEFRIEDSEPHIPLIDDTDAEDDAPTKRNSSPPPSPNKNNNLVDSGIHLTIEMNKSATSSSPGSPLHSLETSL
Procedure, shortened: as §1

PMCA3 = target: T3, PMCA3 (Homo sapiens, UniProt Q16720); assay: Ca2+-Mg2+-ATPase of microsomes from overexpressing insect cells sf9
T3 sequence (Q16720 1-1220): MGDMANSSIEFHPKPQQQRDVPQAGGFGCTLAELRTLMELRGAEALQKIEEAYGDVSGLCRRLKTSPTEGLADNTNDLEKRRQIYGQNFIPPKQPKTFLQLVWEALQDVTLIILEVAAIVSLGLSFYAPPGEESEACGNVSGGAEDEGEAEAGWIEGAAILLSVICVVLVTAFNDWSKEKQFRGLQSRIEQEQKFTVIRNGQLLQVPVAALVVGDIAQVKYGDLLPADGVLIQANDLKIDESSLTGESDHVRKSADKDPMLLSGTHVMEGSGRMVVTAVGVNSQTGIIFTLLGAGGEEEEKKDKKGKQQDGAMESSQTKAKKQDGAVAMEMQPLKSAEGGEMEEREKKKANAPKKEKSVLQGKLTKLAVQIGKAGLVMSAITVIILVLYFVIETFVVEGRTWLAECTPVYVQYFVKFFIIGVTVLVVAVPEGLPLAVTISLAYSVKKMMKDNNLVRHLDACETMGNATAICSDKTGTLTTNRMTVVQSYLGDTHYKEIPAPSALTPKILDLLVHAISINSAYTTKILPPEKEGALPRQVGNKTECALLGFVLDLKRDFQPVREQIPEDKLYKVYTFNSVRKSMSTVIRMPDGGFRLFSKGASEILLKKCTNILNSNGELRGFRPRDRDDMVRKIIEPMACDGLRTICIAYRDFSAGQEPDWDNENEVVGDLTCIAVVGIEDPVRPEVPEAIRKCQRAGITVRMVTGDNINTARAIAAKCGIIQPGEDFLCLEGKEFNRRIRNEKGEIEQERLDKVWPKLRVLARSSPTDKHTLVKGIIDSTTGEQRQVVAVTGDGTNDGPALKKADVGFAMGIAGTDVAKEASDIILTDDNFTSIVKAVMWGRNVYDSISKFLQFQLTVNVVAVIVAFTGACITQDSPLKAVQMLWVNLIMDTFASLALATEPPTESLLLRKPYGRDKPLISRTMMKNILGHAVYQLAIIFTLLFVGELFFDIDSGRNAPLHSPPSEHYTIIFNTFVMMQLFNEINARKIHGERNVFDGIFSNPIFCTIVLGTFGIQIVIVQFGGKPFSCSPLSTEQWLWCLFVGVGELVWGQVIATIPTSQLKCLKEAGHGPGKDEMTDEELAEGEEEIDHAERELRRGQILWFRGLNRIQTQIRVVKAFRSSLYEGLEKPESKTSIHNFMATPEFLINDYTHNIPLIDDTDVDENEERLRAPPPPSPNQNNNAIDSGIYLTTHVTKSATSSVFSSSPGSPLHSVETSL
Procedure, shortened: as §1

PMCA4 = PMCA4 (Homo sapiens, UniProt P23634); assay: PMCA Ca2+-Mg2+-ATPase in human erythrocyte ghosts, coupled enzyme assay
Procedure, shortened: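 Human erythrocyte leaky ghosts were EDTA-washed to strip calmodulin; 0.2–0.4 mg protein per assay. Pyruvate kinase–LDH coupled NADH assay at 37°C in 30 mM imidazole-HCl pH 7.0 with 0.1 mM ouabain, 6 mM MgCl2, 0.5 mM ATP, 0.5 mM EGTA and 4 μg/ml calmodulin. Basal Mg2+-ATPase was subtracted from activity after CaCl2 addition. Ki came from a non-linear fit, saturating substrates; 3–4 measurements over 2–4 days.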

Ki (PMCA2): 40 ± 10 µM
Ki (PMCA1): 21 ± 6 µM
Ki (PMCA3): 67 ± 8 µM
Ki (PMCA4): 2.3 ± 0.3 µM
Substance: TAWSEVLDLLRRGGGSK-NH2 [caloxin 1c2]
